Experimental data published in PubChem BioAssay.
The source made the active and inactive calls.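 Rule for the calls, unless noted: active = visually confirmed hit in the image check and inhibition above 20%; inconclusive = visually confirmed hit but inhibition not above 20%; inactive = no visual hit in the image check.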

How the values were obtained:
[1] = inhibitors of TNFa-induced NFkB p65 translocation, primary screen, imaging, HUVEC, MLSMR starter and 10KST1 sets (AID 438;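 active = inhibition above 20% together with a positive visual image hit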;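 note: compound added about 3h40 before a 20 min TNFalpha stimulation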;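 for inhibition: signal is the nuclear over cytoplasmic p65 intensity ratio per well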); settings: HUVEC TNFa-induced p65 nuclear translocation; cell count: measured here: nuclei count (cytotoxicity indicator), at 2.08 µM; inhibition: at 2 µM, stronger effect = higher value, 0% TNFa-plus-vehicle, 100% no-TNFa wells
[2] = endothelial E-selectin expression blockers – imaging, HUVEC, immunofluorescence, MLSMR starter and 10KST1 sets, primary screen (AID 487); settings: HUVEC TNFalpha-induced E-selectin immunofluorescence imaging, at 2 µM; inhibition: stronger effect = higher value; nuclei count: measured here: cell number, toxicity;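 for inhibition: signal is fraction of cell area covered by stained E-selectin grains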;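 for nuclei count: 100% = median nuclei count of all wells on the same plate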
[3] = Primary imaging screen for DUSP6 inhibitors that restore phospho-Erk in transfected HeLa cells, chemical complementation (AID 609;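 active = compounds giving at least 50% inhibition in the cell-based MKP-3 phosphatase rescue imaging test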;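 for inhibition: phospho-Erk level distribution per well compared with pooled transfected vehicle control wells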); settings: HeLa MKP-3 transfected, phospho-Erk imaging KS statistic, at 10 µM, cells stimulated with TPA for 15 min
[4] = target: Dual specificity protein phosphatase 6 (Homo sapiens) (UniProt Q16828); assay: as above; settings: HeLa MKP-3 transfected, phospho-Erk imaging KS statistic; at 10 µM; stronger effect = higher value; cells stimulated with TPA for 15 min
Chain of Dual specificity protein phosphatase 6 (Homo sapiens) (Q16828 whole entry, looked up): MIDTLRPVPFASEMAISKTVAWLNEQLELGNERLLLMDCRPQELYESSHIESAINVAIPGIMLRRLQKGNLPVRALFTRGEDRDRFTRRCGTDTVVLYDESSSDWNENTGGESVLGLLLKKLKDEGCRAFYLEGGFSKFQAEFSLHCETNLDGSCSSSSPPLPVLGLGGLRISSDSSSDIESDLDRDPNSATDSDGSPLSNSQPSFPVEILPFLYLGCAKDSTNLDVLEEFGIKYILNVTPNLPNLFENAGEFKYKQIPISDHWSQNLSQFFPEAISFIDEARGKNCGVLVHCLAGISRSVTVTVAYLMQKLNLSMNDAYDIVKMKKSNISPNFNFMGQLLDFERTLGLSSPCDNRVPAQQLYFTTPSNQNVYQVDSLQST

[5] = target: Voltage-gated potassium channel subunit beta-2 (Rattus norvegicus) (UniProt P62483); assay: inhibitors of rat Kvbeta2 reductase activity – biochemical, NADPH fluorescence, primary screen (AID 622;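 active = fluorescence slope higher than the sample average by over 3 SD, cut at about -0.22 in these data, passing the limit was not always enough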;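 note: slope of raw intensity against log time taken from 70 to 1610 s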); settings: recombinant KvBeta, 4-cyanobenzaldehyde reduction, at 10 µM, stronger effect = higher value
Chain of Voltage-gated potassium channel subunit beta-2 (Rattus norvegicus) (P62483 whole entry, looked up): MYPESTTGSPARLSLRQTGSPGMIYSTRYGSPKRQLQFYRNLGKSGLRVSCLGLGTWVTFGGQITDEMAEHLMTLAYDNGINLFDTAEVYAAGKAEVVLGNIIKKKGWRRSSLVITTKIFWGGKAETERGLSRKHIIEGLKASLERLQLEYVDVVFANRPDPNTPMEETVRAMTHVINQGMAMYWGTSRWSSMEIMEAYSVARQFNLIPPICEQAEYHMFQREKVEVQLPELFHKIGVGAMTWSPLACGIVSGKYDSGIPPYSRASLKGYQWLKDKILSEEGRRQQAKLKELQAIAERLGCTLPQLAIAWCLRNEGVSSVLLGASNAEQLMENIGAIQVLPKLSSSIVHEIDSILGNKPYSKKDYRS

[6] = target: Voltage-gated potassium channel subunit beta-2 (Rattus norvegicus) (UniProt P62483); assay: enhancers of rat Kvbeta2 NADPH turnover – biochemical, NADPH fluorescence, primary screen (AID 623;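 active = NADPH fluorescence slope more negative than the mean of all samples by about 3 SD, 99.7% confidence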;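 note: fluorescence intensity change per second fitted from 20 to 320 s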); settings: Recombinant KvBeta, NADPH fluorescence decrease slope, 10 min; at 10 µM; stronger effect = lower value
[7] = target: Muscarinic acetylcholine receptor M4 (Homo sapiens) (UniProt P08173); assay: M4-linked GIRK flux change, two-sided – cell-based, HEK293 M4/GIRK, thallium flux, BTC-AM, M4 allosteric agonist project, primary screen (AID 625;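 active = fluorescence slope after compound addition differing from the mean of all tested samples at 99.7% confidence, mostly higher but some lower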;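 note: thallium influx through GIRK channels coupled to M4 in HEK293 cells with BTC-AM dye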); settings: at 10 µM, actives lie on both sides
Chain of Muscarinic acetylcholine receptor M4 (Homo sapiens) (P08173 whole entry, looked up): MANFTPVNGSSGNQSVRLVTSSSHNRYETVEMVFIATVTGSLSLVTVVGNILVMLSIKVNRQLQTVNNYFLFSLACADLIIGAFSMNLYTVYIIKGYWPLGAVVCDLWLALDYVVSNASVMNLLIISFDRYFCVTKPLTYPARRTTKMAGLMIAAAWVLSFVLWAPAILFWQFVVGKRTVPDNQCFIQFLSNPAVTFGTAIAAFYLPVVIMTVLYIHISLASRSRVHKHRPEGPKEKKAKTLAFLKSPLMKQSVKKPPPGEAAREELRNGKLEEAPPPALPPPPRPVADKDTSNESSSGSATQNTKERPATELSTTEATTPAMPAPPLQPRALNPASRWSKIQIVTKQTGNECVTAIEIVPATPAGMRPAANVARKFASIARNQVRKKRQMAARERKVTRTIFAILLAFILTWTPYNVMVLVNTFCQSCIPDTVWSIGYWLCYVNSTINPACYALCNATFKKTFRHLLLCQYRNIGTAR
In short: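 assay system = HEK293 cells with M4 receptor and GIRK channels | medium = pH 7.3 thallium assay buffer | doses = 10 µM final, single point | timing = cells overnight at 37 °C, BTC-AM loading 1 h, reads 2 min total | signal = BTC-AM fluorescence, 1 Hz kinetic reads | read-out = post-addition slope, 15–24 s, of baseline-normalized fluorescence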

[8] = inhibitors of larval lipid processing in zebrafish, primary screen, whole organism, PED6 fluorescence, gall bladder and intestine (AID 686;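 active = a full or partial loss of lipid-probe fluorescence in the fish gall bladder, intestine or both, judged by eye; inactive = no fluorescence loss, or compound toxic to the fish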;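 note: larvae 5 to 7 days old with five fish per well; signal comes from phospholipase A2 cleavage of quenched PED6 carried via bile; overnight exposure to compound and PED6 before scoring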); settings: Zebrafish larvae PED6 lipid processing, fluorescence scoring; screened at 20 µM (by protocol)
In short: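 Also added: quenched phospholipase substrate PED6, 100 nM final, ingested by larvae; System: zebrafish larvae, 5-7 d; Quantity: 5 larvae per well; Compound: 20 µM single dose; Schedule: overnight compound and PED6 incubation; Read-out: visual per-well fluorescence inhibition score; Measured by: By-eye fluorescence microscopy; Medium: E3.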

[9] = loss of swimming-algae plug formation – whole organism, Chlamydomonas reinhardtii, WT vs cilia-less mutant, absorbance, 96-well, primary screen (AID 463189;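 active = inhibition at or above 50% relative to wild type and mutant plate controls; inactive = inhibition below 50%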;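 note: 0% = wild type cc124 cells in DMSO and 100% = ciliumless bld1 mutant cells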); settings: Chlamydomonas reinhardtii gravitaxis, OD600 absorbance, 2 days; at 10 µM; stronger effect = higher value
[10] = measured here: cell density z-score
[11] = measured here: nuclear c-Myc green intensity z-score
[12] = measured here: nuclear pErk red intensity z-score, stronger effect = higher value

Row | SMILES | cell count [1] | inhibition [1] | inhibition [2] | nuclei count [2] [%] | z-score [3, 10] | z-score [3, 11] | z-score [3, 12] | inhibition [4] | fluorescence slope [5] | NADPH fluorescence slope [6] | fluorescence slope [7] | outcome [8] | inhibition [9]
1 | O=C(O)C1CC(=O)N(Cc2cccs2)C1 (stereo unspecified) | 557 | -4.7% (inactive) | -73.2% (inactive) | 165 | 0.677 | 0.857 | -1.54 | 17.8% (inactive) | -0.404 (inactive) | -3e-05 (inactive) | 0.00636 (inactive) | inactive | -9.05% (inactive)
2 | Cn1c(=O)c2c3c(sc2n2c(SCC(=O)c4ccccc4)nnc12)COC(C)(C)C3 | 532 | -12.7% (inactive) | 44.5% (inactive) | 48.5 | 0.653 | -0.107 | -0.293 | 9.07% (inactive) | -0.511 (inactive) | 1.2e-05 (inactive) | 0.00374 (inactive) | inactive | 35.1% (inactive)
3 | COc1cccc(Cn2c(NCc3ccco3)nc3c2c(=O)n(C)c(=O)n3C)c1 | 704 | -6.1% (inactive) | -198% (inactive) | 180 | 0.733 | 0.0104 | 0.0373 | 27.8% (inactive) | -0.476 (inactive) | -0.000112 (inactive) | 0.00767 (inactive) | inactive | 0.377% (inactive)
4 | COc1ccc(CN(C#N)c2nc(SC)nc(N(C)C)n2)cc1 | 720 | -0.6% (inactive) | -41.4% (inactive) | 137 | 0.386 | 1.03 | 0.357 | -3.95% (inactive) | -0.451 (inactive) | -4.7e-05 (inactive) | 0.00509 (inactive) | inactive | -6.51% (inactive)
5 | Cc1c(C)n(C(=O)CSc2nccn2C)c2ccccc12 | 625 | 8.3% (inactive) | -34.7% (inactive) | 106 | -0.766 | 1.61 | 0.593 | 1.63% (inactive) | -0.416 (inactive) | -3.5e-05 (inactive) | 0.00619 (inactive) | inactive | -7.86% (inactive)
6 | CCOC(=O)Cc1[nH]nc2c1C(c1cc(OC)ccc1OC)C(C#N)=C(N)O2 (stereo unspecified) | 591 | -5.3% (inactive) | -13.2% (inactive) | 140 | 1.07 | 1.02 | 0.992 | 21% (inactive) | -0.503 (inactive) | -5.8e-05 (inactive) | 0.00642 (inactive) | inactive | -4.63% (inactive)
7 | Clc1ccc(-n2ncc3c(N4CCCC4)ncnc32)cc1 | 589 | -9.4% (inactive) | -131% (inactive) | 94.9 | -3.24 | 1.27 | 1.5 | 7.42% (inactive) | -0.411 (inactive) | -5e-05 (inactive) | 0.00915 (inactive) | inactive | 134% (active)
8 | Cc1c(=O)n(OCc2c(F)cccc2F)c2ccccc2[n+]1[O-] | 542 | -10.8% (inactive) | -125% (inactive) | 163 | -0.166 | -0.624 | -0.0317 | 3.97% (inactive) | -0.406 (inactive) | -4.3e-05 (inactive) | 0.00531 (inactive) | inactive | -0.428% (inactive)
9 | C=CCN(CC=C)c1nc2ccccc2nc1C(C#N)C(=O)OC(C)C (stereo unspecified) | 639 | -6.1% (inactive) | -48.1% (inactive) | 173 | -0.0253 | -0.36 | 0.934 | -13.3% (inactive) | -0.467 (inactive) | -4.8e-05 (inactive) | 0.00206 (inactive) | inactive | 7.18% (inactive)
10 | CC(NC(=O)CSc1nnc(COc2ccccc2)o1)c1ccccc1 (stereo unspecified) | 397 | 1.7% (inactive) | -35.2% (inactive) | 134 | -0.868 | 0.275 | 1.84 | -6.86% (inactive) | -0.453 (inactive) | -0.000143 (inactive) | 0.00476 (inactive) | inactive | 5.02% (inactive)
11 | N#Cc1nc(COc2ccccc2F)oc1NCCCn1ccnc1 | 465 | -4% (inactive) | -87.7% (inactive) | 136 | -0.925 | 1.53 | 1.43 | -0.624% (inactive) | -0.414 (inactive) | -2.3e-05 (inactive) | 0.00507 (inactive) | inactive | -8.85% (inactive)
12 | Nc1nnnn1/N=C/c1cccc(Oc2ccccc2)c1 | 539 | -12.1% (inactive) | 65.8% (inactive) | 88.7 | 1.62 | -1.31 | -1.66 | 21% (inactive) | -0.523 (inactive) | -1.8e-05 (inactive) | 0.00678 (inactive) | inactive | 13.4% (inactive)
13 | CCCCSc1nnc(-c2ccc(NC(C)=O)cc2)n1C | 622 | -5.3% (inactive) | 21.1% (inactive) | 166 | -0.239 | 0.0535 | 0.233 | -13.3% (inactive) | -0.461 (inactive) | -3e-05 (inactive) | 0.00598 (inactive) | inactive | -9.33% (inactive)
14 | CC(NC(=O)Nc1nnc(C(F)(F)F)s1)(C(F)(F)F)C(F)(F)F | 640 | 3.6% (inactive) | -157% (inactive) | 149 | -0.473 | 0.624 | 0.273 | 1.63% (inactive) | -0.465 (inactive) | -5.5e-05 (inactive) | 0.00252 (inactive) | inactive; toxic | 1.97% (inactive)
15 | CCOC(=O)c1c(C)n(C)c2ccc(O)c(CN3CCCCC3)c12 | 616 | 9.7% (inactive) | -7.7% (inactive) | 92.8 | -0.792 | 0.194 | -0.0734 | -15.1% (inactive) | -0.442 (inactive) | -3.9e-05 (inactive) | 0.00334 (inactive) | inactive | 22.8% (inactive)
16 | COc1ccc2nc(SCC(=O)O)nc(C)c2c1 | 472 | -2.5% (inactive) | -119% (inactive) | 167 | -1.34 | -1.35 | 0.21 | -2.29% (inactive) | -0.447 (inactive) | -4.9e-05 (inactive) | 0.00491 (inactive) | inactive | 25.2% (inactive)
17 | O=c1cc(-c2ccco2)nc(-c2cccs2)o1 | 667 | 5.6% (inactive) | 7.4% (inactive) | 99.4 | -0.166 | -0.514 | -0.386 | 9.91% (inactive) | -0.561 (inactive) | -5.3e-05 (inactive) | 0.0053 (inactive) | inactive | 22.8% (inactive)
18 | CCOC(=O)C1=C(N)n2c(s/c(=C\c3cccnc3)c2=O)=C(C(=O)OC)C1c1cccnc1 (stereo unspecified) | 326 | -14.1% (inactive) | -129% (inactive) | 110 | -0.584 | 1.82 | -0.0878 | -2.59% (inactive) | -0.501 (inactive) | 1.7e-05 (inactive) | 0.00354 (inactive) | inactive | -3.27% (inactive)
19 | CCOC(=O)c1ccc(NC(=O)COc2ccccc2OC)cc1 | 668 | -1.6% (inactive) | 26.3% (inactive) | 179 | 1.9 | 0.486 | -1.19 | 33.3% (inactive) | -0.465 (inactive) | -0.000105 (inactive) | 0.00666 (inactive) | inactive | -9.5% (inactive)
20 | CC(=O)NCC(=O)OCN1C(=O)c2ccccc2C1=O | 520 | -8.8% (inactive) | -105% (inactive) | 154 | 0.466 | -1.64 | -0.405 | 15.9% (inactive) | -0.376 (inactive) | 7.5e-06 (inactive) | 0.00573 (inactive) | inactive | 20% (inactive)
21 | CCCCn1c(=O)n(C)c(=O)c2c3c(sc21)COC(C)(C)C3 | 589 | -5.2% (inactive) | -64.5% (inactive) | 144 | -0.346 | -0.449 | -0.806 | 1.63% (inactive) | -0.447 (inactive) | -1.3e-06 (inactive) | 0.00382 (inactive) | inactive | 43.8% (inactive)
22 | Cc1cc(=O)oc2c(CN3CCCCC3)c(O)c(Cl)cc12 | 703 | -7.3% (inactive) | -40.4% (inactive) | 146 | 0.085 | 0.889 | -2.46 | 7.83% (inactive) | -0.0387 (inactive) | -0.000132 (inactive) | 0.0046 (inactive) | inactive | 15.8% (inactive)
23 | Cc1cc(OCC(=O)Nn2cnnc2)ccc1Br | 529 | -8.3% (inactive) | -72.3% (inactive) | 119 | 0.551 | 0.431 | 0.858 | -6.59% (inactive) | -0.433 (inactive) | -0.00012 (inactive) | 0.00434 (inactive) | inactive | -9.18% (inactive)
24 | CC(NC(=O)Nc1ccc(O)cc1)(C(F)(F)F)C(F)(F)F | 709 | -15.9% (inactive) | -16.4% (inactive) | 151 | -0.386 | 1.06 | 0.803 | -3.95% (inactive) | -0.461 (inactive) | -4.3e-05 (inactive) | 0.00553 (inactive) | inactive | 0.534% (inactive)
25 | O=c1cc(N2CCCCC2)nc2n1CCCS2 | 568 | 2.3% (inactive) | 20.6% (inactive) | 149 | 0.266 | -0.928 | -0.473 | 29.7% (inactive) | -0.39 (inactive) | -1.9e-05 (inactive) | 0.00586 (inactive) | inactive | 33.9% (inactive)
26 | COc1ccccc1C(=O)NCC(=O)n1nc(C)cc1C | 542 | -13.5% (inactive) | -24% (inactive) | 146 | 0.666 | 0.744 | -0.112 | 19.8% (inactive) | -0.331 (inactive) | -5.1e-05 (inactive) | 0.0067 (inactive) | inactive | -1.54% (inactive)
27 | Cc1c(O)c(CN2CCCC2)cc2c1oc(=O)c1ccccc12 | 602 | 3.3% (inactive) | 92.9% (active) | 77.2 | 0.99 | 0.189 | -0.00827 | -8.95% (inactive) | -0.44 (inactive) | -2.9e-05 (inactive) | 0.00331 (inactive) | inactive | 17.4% (inactive)
